In ChEMBL document CHEMBL2311466, “Synthesis and antibacterial and antifungal evaluation of some chalcone based sulfones and bisulfones” (2013):
Values after ≈ are worked out from the molar mass of the structure shown.

Legend:
[1] = test system: Bacillus subtilis; assay: Antimicrobial activity against Bacillus subtilis after 12 to 18 hrs by micro-well dilution method; format: functional
Method in brief: (§1)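 Clinical isolates were tested by broth micro-well dilution per NCCLS, in triplicate. Stocks were 10 mg/ml in DMSO, with a 1 mg/ml working solution in methanol. Two-fold serial dilutions ran across 10 wells. Cultures were grown to log phase in Luria Bertani or nutrient broth for 12-18 h at 37 °C and adjusted by OD600 to 10⁷ cfu per well. MIC is the lowest concentration preventing visible growth. Ampicillin and kanamycin served as reference drugs.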

[2] = test system: Candida albicans; assay: Antifungal activity against Candida albicans after 12 to 18 hrs by micro-well dilution method; format: functional
Method in brief: (§2)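 Broth micro-well dilution per NCCLS, in triplicate. Compounds were stocked at 10 mg/ml in DMSO and diluted to a 1 mg/ml working solution in methanol. Two-fold serial dilutions ran across 10 wells of medium. Clinical isolates were subcultured on Sabouraud dextrose agar at 37 °C for 48-72 h. Cultures were grown in yeast/peptone/D-glucose medium for 12-18 h at 37 °C and sized by OD600 to 10⁴ cfu per well. MIC is the lowest concentration with no visible growth. Amphotericin-B and nystatin served as reference drugs.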

[3] = test system: Pseudomonas aeruginosa; assay: Antimicrobial activity against Pseudomonas aeruginosa after 12 to 18 hrs by micro-well dilution method; format: functional; method in brief: as §1
[4] = test system: Salmonella typhimurium; assay: Antimicrobial activity against Salmonella typhimurium after 12 to 18 hrs by micro-well dilution method; format: functional, Salmonella enterica subsp. enterica serovar Typhimurium; conditions: Salmonella enterica; method in brief: as §1
[5] = test system: Aspergillus niger; assay: Antifungal activity against Aspergillus niger after 12 to 18 hrs by micro-well dilution method; format: functional; method in brief: as §2
[6] = test system: Staphylococcus aureus; assay: Antimicrobial activity against Staphylococcus aureus after 12 to 18 hrs by micro-well dilution method; format: functional; method in brief: as §1
[7] = test system: Aspergillus niger; assay: Antifungal activity against Aspergillus niger after 12 to 18 hrs by broth microdilution method; format: functional
Method in brief: (§3)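 Clinical isolate from a medical college microbiology department, subcultured on Sabouraud dextrose agar at 37 °C for 48–72 h. Liquid culture was grown in yeast/peptone/D-glucose medium for 12–18 h at 37 °C, then diluted by OD600 to 10⁴ cfu/100 per well. Compounds were made as a 10 mg/ml DMSO stock and a 1 mg/ml methanol working solution. Twofold serial dilutions ran across 10 wells, in triplicate, per NCCLS micro-well dilution. MIC was the lowest concentration with no visible growth.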

[8] = test system: Candida albicans; assay: Antifungal activity against Candida albicans after 12 to 18 hrs by broth microdilution method; format: functional; method in brief: as §3

O=C(CC(c1ccccc1)S(=O)(=O)c1ccccc1)c1ccccc1 (stereo not drawn) showed an MIC [1] of 31.2 µg/mL (≈ 89.2 µM), an MIC [2] of 3.9 µg/mL (≈ 11.1 µM) and an MIC [3] of 125 µg/mL (≈ 357 µM). For the same compound, the MIC [4] was 1.95 µg/mL (≈ 5.56 µM), the MIC [5] was 7.81 µg/mL (≈ 22.3 µM) and the MIC [6] was 62.5 µg/mL (≈ 178 µM).
For COc1cc(C(CC(=O)c2ccc(Br)cc2)S(=O)(=O)c2ccccc2)cc(OC)c1OC (stereo not drawn), the MIC [1] was 31.2 µg/mL (≈ 60.2 µM), the MIC [2] was 3.9 µg/mL (≈ 7.51 µM) and the MIC [3] was 125 µg/mL (≈ 241 µM). For the same compound, the MIC [4] was 1.95 µg/mL (≈ 3.75 µM), the MIC [5] was 7.81 µg/mL (≈ 15 µM) and the MIC [6] was 125 µg/mL (≈ 241 µM).
With NYSTATIN the MIC [7] was 7.81 µg/mL and the MIC [8] was 7.81 µg/mL.
In the case of C[C@@H]1[C@H](O)[C@@H](C)/C=C/C=C/C=C/C=C/C=C/C=C/C=C/[C@H](O[C@@H]2O[C@H](C)[C@@H](O)[C@H](N)[C@@H]2O)C[C@@H]2O[C@](O)(C[C@@H](O)C[C@@H](O)[C@H](O)CC[C@@H](O)C[C@@H](O)CC(=O)O[C@H]1C)C[C@H](O)[C@H]2C(=O)O [AMPHOTERICIN B], the MIC [7] is reported as 500 µg/mL (≈ 541 µM) and the MIC [8] is reported as 15.6 µg/mL (≈ 16.9 µM).
O=C(CC(c1ccccc1)S(=O)(=O)c1ccccc1)CC(c1ccccc1)S(=O)(=O)c1ccccc1 (stereo not drawn) showed an MIC [1] of 125 µg/mL (≈ 241 µM), an MIC [2] of 250 µg/mL (≈ 482 µM) and an MIC [3] of 62.5 µg/mL (≈ 121 µM). The MIC [4] was 250 µg/mL (≈ 482 µM), the MIC [5] was 125 µg/mL (≈ 241 µM) and the MIC [6] was 62.5 µg/mL (≈ 121 µM).
With O=C(CC(c1cccc([N+](=O)[O-])c1)S(=O)(=O)c1ccccc1)c1ccc(Cl)cc1 (stereo not drawn) the MIC [1] was 62.5 µg/mL (≈ 145 µM), the MIC [2] was 1.95 µg/mL (≈ 4.54 µM) and the MIC [3] was 62.5 µg/mL (≈ 145 µM). The MIC [4] was 62.5 µg/mL (≈ 145 µM), the MIC [5] was 62.5 µg/mL (≈ 145 µM) and the MIC [6] was 125 µg/mL (≈ 291 µM).
O=C(CC(c1ccc(Cl)cc1)S(=O)(=O)c1ccccc1)c1ccccc1 (stereo not drawn) gave an MIC [1] of 62.5 µg/mL (≈ 162 µM), an MIC [2] of 1.95 µg/mL (≈ 5.07 µM) and an MIC [3] of 62.5 µg/mL (≈ 162 µM). The MIC [4] was 125 µg/mL (≈ 325 µM), the MIC [5] was 125 µg/mL (≈ 325 µM) and the MIC [6] was 125 µg/mL (≈ 325 µM).
With NC[C@H]1O[C@H](O[C@H]2[C@H](O)[C@@H](O[C@H]3O[C@H](CO)[C@@H](O)[C@H](N)[C@H]3O)[C@H](N)C[C@@H]2N)[C@H](O)[C@@H](O)[C@@H]1O [KANAMYCIN] the MIC [1] was 7.81 µg/mL (≈ 16.1 µM), the MIC [3] was 250 µg/mL (≈ 516 µM) and the MIC [4] was 15.6 µg/mL (≈ 32.2 µM). For the same compound, the MIC [6] was 500 µg/mL (≈ 1030 µM).
Compound Cc1ccc(C(CC(=O)CC(c2ccc(C)cc2)S(=O)(=O)c2ccccc2)S(=O)(=O)c2ccccc2)cc1 (stereo not drawn) has an MIC [1] of 62.5 µg/mL (≈ 114 µM), an MIC [2] of 1.95 µg/mL (≈ 3.57 µM) and an MIC [3] of 62.5 µg/mL (≈ 114 µM). It also gave an MIC [4] of 31.2 µg/mL (≈ 57.2 µM), an MIC [5] of 31.2 µg/mL (≈ 57.2 µM) and an MIC [6] of 62.5 µg/mL (≈ 114 µM).
O=C(CC(c1ccc(Cl)cc1)S(=O)(=O)c1ccccc1)c1ccc(Cl)cc1 (stereo not drawn) was tested, and the MIC [1] was 15.6 µg/mL (≈ 37.2 µM), the MIC [2] was 31.2 µg/mL (≈ 74.5 µM) and the MIC [3] was 125 µg/mL (≈ 298 µM). For the same compound, the MIC [4] was 125 µg/mL (≈ 298 µM), the MIC [5] was 15.6 µg/mL (≈ 37.2 µM) and the MIC [6] was 250 µg/mL (≈ 596 µM).
Work on O=C(CC(c1ccccc1)S(=O)(=O)c1ccccc1)c1ccc(Br)cc1 (stereo not drawn) yielded an MIC [1] of 62.5 µg/mL (≈ 146 µM), an MIC [2] of 125 µg/mL (≈ 291 µM) and an MIC [3] of 62.5 µg/mL (≈ 146 µM). The MIC [4] was 250 µg/mL (≈ 582 µM), the MIC [5] was 62.5 µg/mL (≈ 146 µM) and the MIC [6] was 125 µg/mL (≈ 291 µM).
CC1(C)S[C@@H]2[C@H](NC(=O)[C@H](N)c3ccccc3)C(=O)N2[C@H]1C(=O)O [AMPICILLIN] was tested, and the MIC [1] was 250 µg/mL (≈ 715 µM), the MIC [3] was 125 µg/mL (≈ 358 µM) and the MIC [4] was 125 µg/mL (≈ 358 µM). It also gave an MIC [6] of 500 µg/mL (≈ 1430 µM).
O=C(CC(c1ccc(Cl)cc1)S(=O)(=O)c1ccccc1)CC(c1ccc(Cl)cc1)S(=O)(=O)c1ccccc1 (stereo not drawn) gave an MIC [1] of 31.2 µg/mL (≈ 53.2 µM), an MIC [2] of 1.95 µg/mL (≈ 3.32 µM) and an MIC [3] of 250 µg/mL (≈ 425 µM). It also gave an MIC [4] of 15.6 µg/mL (≈ 26.6 µM), an MIC [5] of 125 µg/mL (≈ 213 µM) and an MIC [6] of 250 µg/mL (≈ 425 µM).
Work on COc1ccc(C(CC(=O)c2ccc(Br)cc2)S(=O)(=O)c2ccccc2)cc1OC (stereo not drawn) yielded an MIC [1] of 62.5 µg/mL (≈ 128 µM), an MIC [2] of 15.6 µg/mL (≈ 31.9 µM) and an MIC [3] of 62.5 µg/mL (≈ 128 µM). The MIC [4] was 1.95 µg/mL (≈ 3.98 µM), the MIC [5] was 15.6 µg/mL (≈ 31.9 µM) and the MIC [6] was 62.5 µg/mL (≈ 128 µM).
For COc1ccc(C(CC(=O)CC(c2ccc(OC)cc2)S(=O)(=O)c2ccccc2)S(=O)(=O)c2ccccc2)cc1 (stereo not drawn), the MIC [1] was 31.2 µg/mL (≈ 54 µM), the MIC [2] was 125 µg/mL (≈ 216 µM) and the MIC [3] was 125 µg/mL (≈ 216 µM). It also gave an MIC [4] of 62.5 µg/mL (≈ 108 µM), an MIC [5] of 125 µg/mL (≈ 216 µM) and an MIC [6] of 250 µg/mL (≈ 432 µM).
